{"source": "paper PMC6698915", "about": "(Cancer chemotherapy and pharmacology, 2015)", "key": {"[1]": {"system": "patients with advanced solid tumors", "test": "Adverse events", "assay_type": "in vivo, human"}, "[2]": {"system": "advanced solid tumors", "test": "Antitumor efficacy", "assay_type": "in vivo, human", "how_it_was_run": "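Open-label single-centre 3+3 trial in advanced solid tumors. Oral PI3K-inhibitor test compound was given at 50, 80 or 100 mg/day continuously. […] Imaging after each even-numbered cycle; best response per RECIST. FFPE tumor PTEN IHC scored 0/1+/2+.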"}, "[3]": {"system": "patients with advanced solid tumors", "details": "cited from earlier work"}, "[4]": {"system": "class IA PI3K paralogues (p110α, β, and δ)", "details": "cited from earlier work"}, "[5]": {"system": "PTEN-deficient tumor", "details": "buparlisib plus cisplatin; cited from earlier work"}, "[6]": {"details": "Group 2 (n = 14 subjects), with carboplatin + weekly paclitaxel q28 days"}, "[7]": {"details": "25 patients measurable by RECIST, both groups"}}, "note": "Entries after “also recorded” stand apart in the source; their conditions may differ.", "data": [{"smiles": "Nc1cc(C(F)(F)F)c(-c2cc(N3CCOCC3)nc(N3CCOCC3)n2)cn1", "note": "[buparlisib]", "values": [{"measurement": "incidence rate of ≥grade 3 leukopenia", "setting": "[1]; Group 2", "value": 64, "unit": "%"}, {"measurement": "incidence rate of ≥grade 3 neutropenia", "setting": "[1]; Group 2", "value": 79, "unit": "%"}, {"measurement": "ALT and/or AST elevation, any grade", "setting": "[1]; [6]", "value": "6 (43) n (%)"}, {"measurement": "ALT and/or AST elevation, ≥Grade 3", "setting": "[1]; [6]", "value": "1 (7) n (%)"}, {"measurement": "Alkaline phosphatase, elevated, any grade", "setting": "[1]; [6]", "value": "5 (36) n (%)"}, {"measurement": "Alkaline phosphatase, elevated, ≥Grade 3", "setting": "[1]; [6]", "value": "1 (7) n (%)"}, {"measurement": "Alopecia, any grade", "setting": "[1]; [6]", "value": "11 (79) n (%)"}, {"measurement": "Anemia, any grade", "setting": "[1]; [6]", "value": "14 (100) n (%)"}, {"measurement": "Anemia, ≥Grade 3", "setting": "[1]; [6]", "value": "1 (7) n (%)"}, {"measurement": "Anorexia, any grade", "setting": "[1]; [6]", "value": "9 (64) n (%)"}, {"measurement": "Anorexia, ≥Grade 3", "setting": "[1]; [6]", "value": "0 n (%)"}, {"measurement": "Anxiety, any grade", "setting": "[1]; [6]", "value": "5 (36) n (%)"}, {"measurement": "Anxiety, ≥Grade 3", "setting": "[1]; [6]", "value": "0 n (%)"}, {"measurement": "Arthralgia, any grade", "setting": "[1]; [6]", "value": "7 (50) n (%)"}, {"measurement": "Arthralgia, ≥Grade 3", "setting": "[1]; [6]", "value": "0 n (%)"}, {"measurement": "Constipation, any grade", "setting": "[1]; [6]", "value": "8 (57) n (%)"}, {"measurement": "Constipation, ≥Grade 3", "setting": "[1]; [6]", "value": "0 n (%)"}, {"measurement": "Cough, any grade", "setting": "[1]; [6]", "value": "8 (57) n (%)"}, {"measurement": "Cough, ≥Grade 3", "setting": "[1]; [6]", "value": "0 n (%)"}, {"measurement": "Diarrhea, any grade", "setting": "[1]; [6]", "value": "7 (50) n (%)"}, {"measurement": "Diarrhea, ≥Grade 3", "setting": "[1]; [6]", "value": "0 n (%)"}, {"measurement": "Dyspepsia, any grade", "setting": "[1]; [6]", "value": "6 (43) n (%)"}, {"measurement": "Dyspepsia, ≥Grade 3", "setting": "[1]; [6]", "value": "0 n (%)"}, {"measurement": "Fatigue, any grade", "setting": "[1]; [6]", "value": "11 (79) n (%)"}, {"measurement": "Fatigue, ≥Grade 3", "setting": "[1]; [6]", "value": "2 (14) n (%)"}, {"measurement": "Hypercholesterolemia, any grade", "setting": "[1]; [6]", "value": "9 (64) n (%)"}, {"measurement": "Hypercholesterolemia, ≥Grade 3", "setting": "[1]; [6]", "value": "0 n (%)"}, {"measurement": "Hyperglycemia, any grade", "setting": "[1]; [6]", "value": "14 (100) n (%)"}, {"measurement": "Hyperglycemia, ≥Grade 3", "setting": "[1]; [6]", "value": "0 n (%)"}, {"measurement": "Hypertension, any grade", "setting": "[1]; [6]", "value": "6 (43) n (%)"}, {"measurement": "Hypertension, ≥Grade 3", "setting": "[1]; [6]", "value": "0 n (%)"}, {"measurement": "Hypertriglyceridemia, any grade", "setting": "[1]; [6]", "value": "8 (57) n (%)"}, {"measurement": "Hypertriglyceridemia, ≥Grade 3", "setting": "[1]; [6]", "value": "1 (7) n (%)"}, {"measurement": "Hypoalbuminemia, any grade", "setting": "[1]; [6]", "value": "13 (93) n (%)"}, {"measurement": "Hypoalbuminemia, ≥Grade 3", "setting": "[1]; [6]", "value": "0 n (%)"}, {"measurement": "Hypocalcemia, any grade", "setting": "[1]; [6]", "value": "5 (36) n (%)"}, {"measurement": "Hypocalcemia, ≥Grade 3", "setting": "[1]; [6]", "value": "0 n (%)"}, {"measurement": "Hypokalemia, any grade", "setting": "[1]; [6]", "value": "5 (36) n (%)"}, {"measurement": "Hypokalemia, ≥Grade 3", "setting": "[1]; [6]", "value": "1 (7) n (%)"}, {"measurement": "Hypomagnesemia, any grade", "setting": "[1]; [6]", "value": "7 (50) n (%)"}, {"measurement": "Hypomagnesemia, ≥Grade 3", "setting": "[1]; [6]", "value": "0 n (%)"}, {"measurement": "Hyponatremia, any grade", "setting": "[1]; [6]", "value": "6 (43) n (%)"}, {"measurement": "Hyponatremia, ≥Grade 3", "setting": "[1]; [6]", "value": "0 n (%)"}, {"measurement": "Leukopenia, any grade", "setting": "[1]; [6]", "value": "14 (100) n (%)"}, {"measurement": "Leukopenia, ≥Grade 3", "setting": "[1]; [6]", "value": "9 (64) n (%)"}, {"measurement": "Lymphopenia, any grade", "setting": "[1]; [6]", "value": "7 (50) n (%)"}, {"measurement": "Lymphopenia, ≥Grade 3", "setting": "[1]; [6]", "value": "7 (50) n (%)"}, {"measurement": "Mucositis, oral, any grade", "setting": "[1]; [6]", "value": "5 (36) n (%)"}, {"measurement": "Mucositis, oral, ≥Grade 3", "setting": "[1]; [6]", "value": "2 (14) n (%)"}, {"measurement": "Myalgia, any grade", "setting": "[1]; [6]", "value": "5 (36) n (%)"}, {"measurement": "Myalgia, ≥Grade 3", "setting": "[1]; [6]", "value": "0 n (%)"}, {"measurement": "Nausea, any grade", "setting": "[1]; [6]", "value": "10 (71) n (%)"}, {"measurement": "Nausea, ≥Grade 3", "setting": "[1]; [6]", "value": "0 n (%)"}, {"measurement": "Neuropathy, sensory, any grade", "setting": "[1]; [6]", "value": "5 (36) n (%)"}, {"measurement": "Neuropathy, sensory, ≥Grade 3", "setting": "[1]; [6]", "value": "0 n (%)"}, {"measurement": "Neutropenia, any grade", "setting": "[1]; [6]", "value": "13 (93) n (%)"}, {"measurement": "Neutropenia, ≥Grade 3", "setting": "[1]; [6]", "value": "11 (79) n (%)"}, {"measurement": "Pain, not otherwise specified, any grade", "setting": "[1]; [6]", "value": "5 (36) n (%)"}, {"measurement": "Pain, not otherwise specified, ≥Grade 3", "setting": "[1]; [6]", "value": "0 n (%)"}, {"measurement": "Rash, skin toxicity, any grade", "setting": "[1]; [6]", "value": "8 (57) n (%)"}, {"measurement": "Rash, skin toxicity, ≥Grade 3", "setting": "[1]; [6]", "value": "0 n (%)"}, {"measurement": "Thrombocytopenia, any grade", "setting": "[1]; [6]", "value": "13 (93) n (%)"}, {"measurement": "Thrombocytopenia, ≥Grade 3", "setting": "[1]; [6]", "value": "0 n (%)"}, {"measurement": "febrile neutropenia", "setting": "[1]; both groups", "value": "no episodes of febrile neutropenia"}, {"measurement": "treatment-related deaths", "setting": "[1]; both groups", "value": "no treatment-related deaths"}, {"measurement": "best response: confirmed partial response (PR)", "setting": "[2]; [7]", "value": "four"}, {"measurement": "best response: progression of disease", "setting": "[2]; [7]", "value": "three"}, {"measurement": "confirmed objective response rate", "setting": "[2]; 25 patients with measurable disease, Groups 1 and 2 (1 CR, 4 PRs; 5/25)", "value": 20, "unit": "%"}, {"measurement": "patients with reductions in measurable disease of at least 20 % and/or at least six cycles", "setting": "[2]; of patients who completed at least one cycle (18/25)", "value": 72, "unit": "%"}, {"measurement": "patients with reductions in measurable disease of at least 20 % and/or at least six cycles", "setting": "[2]; of patients who received any study treatment (18/30)", "value": 60, "unit": "%"}, {"measurement": "duration of disease control", "setting": "[2]; one person, metastatic parotid carcinoma to bone, loss of PTEN expression, Group 2", "value": "approximately 20 months"}, {"measurement": "alkaline phosphatase nadir", "setting": "[2]; same parotid carcinoma patient, baseline 236, normal range 45–129 U/L", "value": 80, "unit": "U/L"}, {"measurement": "outcome in patients with loss of PTEN expression", "setting": "[2]; three patients, PTEN IHC score = 0", "value": "all derived clinical benefit from treatment; also recorded: experienced objective radiographic tumor reductions or clinical benefit"}, {"measurement": "maximum tolerated dose (MTD) of buparlisib monotherapy", "setting": "[3]", "value": 100, "unit": "mg/day"}, {"measurement": "most common adverse events", "setting": "[3]; monotherapy, 83 patients, dose escalation and expansion", "value": "decreased appetite, diarrhea, nausea, hyperglycemia, and rash"}, {"measurement": "patients with radiographic responses", "setting": "[3]; monotherapy, among 83 patients, one confirmed, three unconfirmed", "value": "Four"}, {"measurement": "inhibition of class IA PI3K paralogues", "setting": "[4]", "value": "potently inhibits"}, {"measurement": "effect of combination in PTEN-deficient xenograft", "setting": "[5]", "value": "synthetic lethality was achieved"}]}]}
